For data set [1], the system named is P. falciparum 3D7 parasites. The data set can be described thus: P. falciparum 3D7 asexual-stage parasite LDH viability assay. The conditions noted are these: for EC50: Plasmodium falciparum, 3D7, 72 h, read-out: Control compound activity against 3D7 parasites, EC50, 3D7, LDH assay, 72 h, value (SD). The data set is classed as cell-based, Plasmodium falciparum.

The next data set deals with Pf Dd2 parental line. Briefly: 3H-hypoxanthine 72 h assay, Dd2 parental line. Format: cell-based. The note with it: Plasmodium falciparum, DD2, read-out: Pf Dd2 EC50, Dd2 parental line, 3H-hypoxanthine 72 h; average of two experiments.
Data set [2] relates to P. berghei ANKA parasites expressing GFP. The data set can be described thus: Peter's 4 day P. berghei mouse model. The note with it: 10 mg/kg. The data set is classed as in vivo. In a few lines:
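Swiss mice (four per group) were infected IV with 1 × 10^7 P. berghei ANKA GFPcon-infected erythrocytes from donor mice. Dosing was oral once daily for 4 days, starting 2 h post-infection: test compound at 20 mg/kg in 20% DMSO/60% propylene glycol/20% water, or chloroquine at 10 mg/kg in water. Day-4 parasitemia was measured as GFP+ cells per 100,000 events and by Giemsa smears, with reduction calculated against vehicle.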

Data set [3] has as its system Pf Dd2 expressing ScDHODH. The data set can be described thus: ScDHODH asexual-stage assay. Format: cell-based. The conditions noted are these: Plasmodium falciparum, DD2, 72 h, read-out: Dd2 ScDHODH EC50. In a few lines:
(§1)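 Parasites were sorbitol-synchronised one cycle before setup. Ring stages at 0.5% parasitemia and 2% hematocrit were plated onto twofold compound dilutions and incubated at 37 °C for 72 h. Cells were fixed in 0.25% glutaraldehyde (RT, 30 min), stained with 2.5× SYBR Green (37 °C, 30 min) and counted by flow cytometry. EC50 is the average of three independent experiments.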

Data set [4] relates to mitochondrial electron transport chain of P. falciparum 3D7 asexual parasites. The data set can be described thus: ETC biosensor / oxygen consumption rate. Format: cell-based, Plasmodium falciparum. The conditions noted are these: compounds at 5 μM, malate as the energy source. In outline:
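Magnet-purified trophozoite-infected RBCs were saponin-released (0.05%, 37 °C, 3 min) and washed. Parasites were suspended in MAS buffer with 25 mM malate and 0.002% digitonin and seeded at 5 × 10^6 per Cell-Tak-coated well (800g, 10 min). Seahorse XFe96 OCR was read at baseline, after test compound (5 μM final), after TMPD (0.2 mM) with ascorbate (2 mM), then after NaN3 (10 mM). Each cycle was 20 s mix, 1 min wait, 2.5 min measure.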

Data set [5] concerns Pf SB1-A6 strain with a CNV (∼2-fold) and a C276F mutation in DHODH. Briefly: SB1-A6 asexual-stage assay. Format: cell-based. The conditions noted are these: Plasmodium falciparum, 72 h, read-out: SB1-A6 EC50. In outline: as §1
The test system of a further data set is HepG2. Briefly: HepG2 host cell viability in the liver stage panel. The conditions noted are these: Homo sapiens, HepG2, 48 h, read-out: HepG2 EC50 (liver stage). Format: cell-based.
The test system of the next data set is P. berghei EEFs. The data set can be described thus: Exoerythrocytic stage assay. The data set is classed as cell-based. The note with it: Plasmodium berghei, 48 h, read-out: Pb liver stage EEFs EC50 (SD).
Data set [6] relates to Pf Dd2 strain with an I22L mutation in the Qi site cyt b. Briefly: 3H-hypoxanthine 72 h assay, Dd2 cyt b. Format: cell-based, Plasmodium falciparum. In outline:
(§2)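 Asexual blood-stage parasites in hypoxanthine-free RPMI 1640 with HEPES, NaHCO3, neomycin (100 μg/mL) and Albumax II (5 g/L). Infected blood (0.3% parasitemia, 2.5% hematocrit) was exposed to a 10-point serial dilution at 37 °C under 93% N2/4% CO2/3% O2. After 48 h, [3H]-hypoxanthine (0.5 μCi/well) was added for 24 h more. Scintillation cpm were normalised to untreated controls, and logit regression gave values as means of two experiments.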

A further data set relates to K1. The data set can be described thus: 3H-hypoxanthine 72 h assay, K1. The conditions noted are these: Plasmodium falciparum, K1, read-out: Pf multidrug-resistant strain EC50 K1. The data set is classed as cell-based.
Data set [7] deals with drug-resistant P. falciparum strains. The data set can be described thus: Profiling against a selection of multidrug-resistant parasites. Format: cell-based, Plasmodium falciparum. In outline:
as §2

The next data set relates to 7G8. Briefly: 3H-hypoxanthine 72 h assay, 7G8. Format: cell-based. The conditions noted are these: Plasmodium falciparum, 7G8, read-out: Pf multidrug-resistant strain EC50 7G8.
Data set [8] is described as follows: Kinetic aqueous solubility. Format: physicochemical. The conditions noted are these: kinetic in PBS. In outline:
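Miniaturised shake flask: test compound (200 μM) in PBS pH 7.4 was shaken at 600 rpm, 25 °C for 2 h, filtered, and the filtrate half-diluted in acetonitrile. Run in duplicate.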

The next data set concerns RF12. The data set can be described thus: 3H-hypoxanthine 72 h assay, RF12. Format: cell-based. The conditions noted are these: Plasmodium falciparum, read-out: Pf multidrug-resistant strain EC50 RF12.
The nature of data set [9]: Hepatocyte stability, rat. Format: in vitro ADME. The conditions noted are these: pooled rat hepatocytes. In outline: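 Test compound (1 μM) in Krebs–Henseleit buffer was incubated with pooled rat hepatocytes (1 × 10^6 cells/mL) at 37 °C, 5% CO2, with samples from 0 to 90 min. Reactions were quenched with ice-cold acetonitrile and centrifuged, and supernatants were analysed by LC–MS/MS. Half-life and CLint were derived from parent remaining. Run in duplicate.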

A further data set in a line: LogD at pH 7.4. The data set is classed as physicochemical. The conditions noted are these: 1-octanol/phosphate-buffered saline (1:1, v/v).
For the next data set, the system named is NF54. The data set can be described thus: 3H-hypoxanthine 72 h assay, NF54. Format: cell-based. The note with it: Plasmodium falciparum, NF54, read-out: Pf multidrug-resistant strain EC50 NF54.
Where [10] appears, read: 3D7 parasite EC50 compared to 17.

Consider `CCn1cc(-c2nc(C)no2)c(=O)c2cc(F)c(N3CCC(C(C)C)CC3)cc21` [Compound 39, 1-Ethyl-6-fluoro-7-(4-isopropyl-1-piperidyl)-3-(3-methyl-1,2,4-oxadiazol-5-yl)quinolin-4-one], for which the “fold less active/potent than 17” value in data set [1] (setting [10]) worked out at 2 fold.
The EC50 is the concentration needed to bring the measured effect to its halfway point. `CS(=O)(=O)c1ccc(-c2cnc(N)c(-c3ccc(C(F)(F)F)nc3)c2)cc1` [MMV048]: the EC50 with Pf Dd2 parental line stood at 16 nM.
`CCN(CC)CCCC(C)Nc1ccnc2cc(Cl)ccc12` (centres unmarked) [CQ, chloroquine, reference compound]: the half-maximal effective concentration (EC50) in data set [1] was 35 nM. In [2] (average for four mice on day 4), the “% parasitemia” value is 0.02%. Also, the “% reduction in parasitemia” value in data set [2] (versus the vehicle control, four mice, day 4) came out at 99.8%.
For the compound `CCn1cc(-c2nc(C)no2)c(=O)c2cc(F)c(N3CCC(c4ccccc4)CC3)cc21` [Compound 40, 1-Ethyl-6-fluoro-3-(3-methyl-1,2,4-oxadiazol-5-yl)-7-(4-phenyl-1-piperidyl)quinolin-4-one], the “fold less active/potent than 17” value in data set [1] (setting [10]) stood at 2 fold.
On to `Cc1cc(Nc2ccc(S(F)(F)(F)(F)F)cc2)n2nc(C(C)(F)F)nc2n1` [DSM265, reference compound], for which the EC50 was > 10000 nM in data set [3], 24 nM in the data set on Pf Dd2 parental line and > 10000 nM in data set [5]. Besides, the “effect on malate-dependent oxygen consumption rate (OCR)” value in [4] is listed as “had no effect”.
For the compound `O=C(NCCN1CCCC1)c1cc(-c2ccc(CN3CCOCC3)cc2)nc2ccc(F)cc12` [DDD107498], in the data set on Pf Dd2 parental line, the concentration for a half-maximal effect (EC50) was 0.4 nM.
On to `CCn1cc(-c2nc(C)no2)c(=O)c2cc(F)c(N3CCCC(C)C3)cc21` (centres unmarked) [Compound 34, 1-Ethyl-6-fluoro-3-(3-methyl-1,2,4-oxadiazol-5-yl)-7-(3-methyl-1-piperidyl)quinolin-4-one], for which the “fold less active/potent than 17” value in data set [1] (setting [10]) worked out at 5 fold.
With `O=C1C(O)=C([C@H]2CC[C@H](c3ccc(Cl)cc3)CC2)C(=O)c2ccccc21` [ATQ, atovaquone, reference compound], the 50% effective concentration (EC50) was > 10000 nM in data set [3], 1 nM in the data set with Pf Dd2 parental line and > 10000 nM in data set [5].
Turning to `CCn1cc(-c2nc(C)no2)c(=O)c2cc(F)c(N3CCN(C(C)=O)CC3)cc21` [Compound 33, 7-(4-Acetylpiperazin-1-yl)-1-ethyl-6-fluoro-3-(3-methyl-1,2,4-oxadiazol-5-yl)quinolin-4-one], the “effect on malate-dependent oxygen consumption rate (OCR)” value in data set [4] is reported as “does not affect the OCR”.
As for `CCn1cc(C(N)=O)c(=O)c2cc(F)c(N3CCC(C)CC3)cc21` [Compound 22, 1-Ethyl-6-fluoro-7-(4-methyl-1-piperidyl)-4-oxo-quinoline-3-carboxamide], the EC50 in the data set with HepG2 was > 50000 nM; with P. berghei EEFs it was 24 nM. Also, the “fold less active/potent than 17” value in data set [1] (setting [10]) is reported as “approximately 20 fold”. The “difference in sensitivity between the ELQ-300 resistant Dd2 strain and the Dd2 parental strain” value in [6] was “no difference in sensitivity”.
As for `CCn1cc(-c2nc(C)no2)c(=O)c2cc(F)c(N3CCC(CN4CCOCC4)CC3)cc21` [Compound 42, 1-Ethyl-6-fluoro-3-(3-methyl-1,2,4-oxadiazol-5-yl)-7-[4-(morpholinomethyl)-1-piperidyl]quinolin-4-one], the “fold less active than the benzyl analog 41” value in data set [1] (3D7 parasite EC50 compared to 41) is 30 fold.
For the compound `CCCC1CCN(c2cc3c(cc2F)c(=O)c(-c2nc(C)no2)cn3CC)CC1` [Compound 38, 1-Ethyl-6-fluoro-3-(3-methyl-1,2,4-oxadiazol-5-yl)-7-(4-propyl-1-piperidyl)quinolin-4-one], in data set [1] (setting [10]), the “fold more potent than 17” value was determined as 2 fold.
For `C[C@H]1[C@H](OC(=O)CCC(=O)O)O[C@@H]2O[C@@]3(C)CC[C@H]4[C@H](C)CC[C@@H]1[C@@]24OO3` [artesunate, reference compound], the EC50 in data set [1] came to 8 nM.
`CCNC(=O)c1cn(CC)c2cc(N3CCC(C)CC3)c(F)cc2c1=O` [Compound 23, N,1-Diethyl-6-fluoro-7-(4-methyl-1-piperidyl)-4-oxo-quinoline-3-carboxamide]: in data set [1] (setting [10]), the “fold less active/potent than 17” value is “approximately 20 fold”.
As to `CC1(C)c2nc(-c3ccc(F)cc3)c(Nc3ccc(F)cc3)n2CCN1C(=O)CN` [KAF156], the concentration giving a half-maximal response (EC50) with Pf Dd2 parental line stood at 8 nM.
A word on the hepatocyte CLint: it is the capacity of the preparation to metabolise the compound, expressed as a volume cleared per time. Lower therefore signals slow turnover. One may read the logD as the decadic logarithm of the distribution of all forms, ionised or not, between an organic phase and buffer at a given pH. Regarding `CCOC(=O)c1cn(CC)c2cc(N3CCC(Cc4ccccc4)CC3)c(F)cc2c1=O` [Compound 43, Ethyl 7-(4-Benzyl-1-piperidyl)-1-ethyl-6-fluoro-4-oxo-quinoline-3-carboxylate], the EC50 in the data set on K1 is 14 nM; in the data set on 7G8 it was 12 nM; with RF12, 5 nM; with Pf Dd2 parental line it was 15 nM; in the data set on NF54, 17 nM. The “potency against each drug-resistant strain compared to the Dd2 and NF54 wild-type parasites” value in data set [7] is “equipotent”. The “aqueous solubility pH 7.4” value in [8] was determined as 10.4 μM. Also, in [9], the hepatocyte CLint at 1 μM was > 92.4 µL/min/1e6 cells. In addition, the “difference in sensitivity between the ELQ-300 resistant Dd2 strain and the Dd2 parental strain” value in data set [6] is given as “no difference in sensitivity”. This compound also had a logD at 2 h in “LogD at pH 7.4” of 4.6.

Values taken from publication PMC10012268 (ACS Infectious Diseases, 2023).
